According to PubChem BioAssay AID623917 (The Scripps Research Institute Molecular Screening Center, 2012):
Activity calls are given as the source filed them.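 The calls were made as follows: active = E. coli viability under 80% of the solvent control at every tested dose; inactive = viability of 80% or more at every tested dose.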

Each compound was assayed on E. coli V66 viability, colony formation, Hfr cross (assay: recipient strain toxicity in Hfr mating – colony formation, Hfr recombination, cytotoxicity control for AddAB inhibitor project, dose response (AID 623917)). Details: active compounds read low.
How it was run: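 system = E. coli V66 recipient cells | medium = LB broth during compound exposure | compound dosing = five doses, 0.03–100 µM | incubation = 1 h growth with compound, 1.5 h overall | signal = CFU counting on non-selective plates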

Structure (SMILES) | viability
CCn1cc(C(=O)O)c(=O)c2cnc(N3CCNCC3)nc21 | 90% (inactive)
CCn1cc(C(=O)O)c(=O)c2cnc(N3CCN(C(=S)Nc4cccc(C(F)(F)F)c4)CC3)nc21 | 100% (inactive)
O=C(NCc1cccnc1)c1ccc([N+](=O)[O-])o1 | 100% (inactive)
O=C(Nc1ncccn1)c1ccc([N+](=O)[O-])o1 | 100% (inactive)
C=CCn1c(Sc2ncc([N+](=O)[O-])s2)n[nH]c1=O | 90% (inactive)
CC1CCc2c(sc(NC(=O)c3ccc([N+](=O)[O-])o3)c2C#N)C1 (stereo not drawn) | 90% (inactive)
CCn1cc(C(=O)O)c(=O)c2cc(F)c(N3CCN(C(=S)Nc4cccc(C(F)(F)F)c4)CC3)cc21 | 12%
CCn1cc(C(=O)O)c(=O)c2cnc(N3CCN(C(=S)Nc4ccccc4C(F)(F)F)CC3)nc21 | 90% (inactive)
